ChEMBL document CHEMBL1811868, “Structure-activity relationship of 2-hydroxy-2-aryl-2,3-dihydro-imidazo[1,2-a]pyrimidinium salts and 2N-substituted 4(5)-aryl-2-amino-1H-imidazoles as inhibitors of biofilm formation by Salmonella Typhimurium and Pseudomonas aeruginosa” (Bioorg Med Chem, 2011)
pIC50: −log10 of the molar value. Active and inactive are the calls of the source.

What was measured:
Salmonella typhimurium [1] = assay: Antimicrobial activity against Salmonella Typhimurium ATCC 14028 assessed as inhibition of planktonic cell growth at IC50 after 24 hrs by […]; format: functional, organism-based; conditions: Salmonella enterica subsp. enterica serovar Typhimurium
Method in brief: (§1)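 Planktonic growth was followed by Bioscreen growth curves, not by crystal violet. Overnight cultures were diluted 1:200 in TSB 1/20 and received compound serially diluted in DMSO or EtOH, in triplicate, with solvent controls. Plates were shaken at 25 °C for at least 24 h, reading A600 every 15 min.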

Salmonella typhimurium [2] = assay: Antimicrobial activity against Salmonella Typhimurium ATCC 14028 assessed as inhibition of biofilm formation after 24 hrs by spectrophotometry; format: functional, organism-based, Salmonella enterica subsp. enterica serovar Typhimurium; conditions: for pIC50: Salmonella enterica, ATCC 14028, 24 h
Method in brief: (§2)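 Static peg-lid biofilm prevention assay. Twofold serial dilutions in TSB diluted 1/20, 2–3 repeats per compound. Overnight S. Typhimurium ATCC14028 (LB-grown) or P. aeruginosa PA14 (TSB-grown) cultures were diluted 1:100, giving ~10^6 cells/well, then incubated 24 h at 25 °C without shaking. Pegs were PBS-washed, stained 30 min with 0.1% crystal violet, extracted with 30% acetic acid and read at OD570. IC50 was fitted from the concentration gradient.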

Salmonella typhimurium [3] = assay: Antimicrobial activity against Salmonella Typhimurium ATCC 14028 assessed as inhibition of planktonic cell growth at 40 uM after 24 hrs by […]; format: functional, organism-based; conditions: Salmonella enterica subsp. enterica serovar Typhimurium; method in brief: as §1
Pseudomonas aeruginosa [4] = assay: Antimicrobial activity against Pseudomonas aeruginosa PA14 assessed as inhibition of biofilm formation after 24 hrs by spectrophotometry; format: functional, organism-based; conditions: PA14, 24 h; method in brief: as §2
Pseudomonas aeruginosa [5] = assay: Antimicrobial activity against Pseudomonas aeruginosa PA14 assessed as inhibition of planktonic cell growth at IC50 after 24 hrs by […]; format: functional, organism-based; method in brief: as §1
Pseudomonas aeruginosa [6] = assay: Antimicrobial activity against Pseudomonas aeruginosa PA14 assessed as inhibition of planktonic cell growth at 40 uM after 24 hrs by […]; format: functional, organism-based; method in brief: as §1
Pseudomonas aeruginosa [7] = assay: Antimicrobial activity against Pseudomonas aeruginosa PA14 assessed as inhibition of planktonic cell growth at 80 uM after 24 hrs by […]; format: functional, organism-based; method in brief: as §1

Row | Compound | pIC50 (Salmonella typhimurium [2]) | pIC50 (Pseudomonas aeruginosa [4]) | growth inhibition (GI) (Salmonella typhimurium [1]) | growth inhibition (GI) (Salmonella typhimurium [3]) | growth inhibition (GI) (Pseudomonas aeruginosa [5]) | growth inhibition (GI) (Pseudomonas aeruginosa [6]) | inhibition (INH) (Salmonella typhimurium [2]) | growth inhibition (GI) (Pseudomonas aeruginosa [7])
1 | O=[N+]([O-])c1ccc([C@]2(O)C[n+]3cccnc3N2C2CCCCCCCCCCC2)cc1 | > 5.20 | 5.27 | Active | – | Active | – | – | –
2 | COc1cccc(CNc2ncc(-c3ccc([N+](=O)[O-])cc3)[nH]2)c1 | 4.72 | 5.43 | inactive | inactive | inactive | inactive | – | –
3 | CCCCCCCN1c2nccc[n+]2C[C@@]1(O)c1ccccc1 | 4.63 | 4.59 | Active | – | Active | – | – | –
4 | CCCCCCCCN1c2nccc[n+]2C[C@@]1(O)c1ccccc1 | 5.01 | 4.84 | Active | – | Active | – | – | –
5 | O[C@@]1(c2ccccc2)C[n+]2cccnc2N1C1CCCCCC1 | 4.07 | 3.72 | inactive | – | inactive | – | – | –
6 | CCCCCCCCCCN1c2nccc[n+]2C[C@@]1(O)c1ccccc1 | 4.82 | 4.52 | Active | – | Active | – | – | –
7 | CCCCCCCCCN1c2nccc[n+]2C[C@@]1(O)c1ccccc1 | 5.08 | 4.57 | Active | – | Active | – | – | –
8 | CCCCCN1c2nccc[n+]2C[C@@]1(O)c1ccc(Br)cc1 | 5.77 | 5.38 | inactive | inactive | inactive | inactive | – | –
9 | O=[N+]([O-])c1ccc([C@]2(O)C[n+]3cccnc3N2C2CC2)cc1 | 3.90 | 4.69 | – | – | – | – | – | –
10 | CN1c2nccc[n+]2C[C@@]1(O)c1ccccc1 | < 3.10 | < 3.40 | – | – | – | – | – | –
11 | CCCCN1c2nccc[n+]2C[C@@]1(O)c1ccccc1 | 3.39 | < 3.40 | – | – | – | – | – | –
12 | CCCCCCCCCCCCN1c2nccc[n+]2C[C@@]1(O)c1ccc(Cl)cc1 | 3.91 | < 3.10 | – | – | – | – | – | –
13 | CCCCCCCCNc1ncc(-c2cccc3ccccc23)[nH]1 | 3.62 | < 3.10 | – | – | – | – | 50% | –
14 | CCCCCCCCNc1ncc(-c2ccc(OC)cc2)[nH]1 | 3.40 | < 3.10 | – | – | – | – | 50% | –
15 | COc1ccc(CNc2ncc(-c3ccc([N+](=O)[O-])cc3)[nH]2)cc1 | < 3.10 | < 3.10 | – | – | – | – | – | –
16 | CCCCCCNc1ncc(-c2ccc(F)cc2)[nH]1 | < 3.40 | 4.90 | – | – | – | – | – | –

Row | Compound | pIC50 (Salmonella typhimurium [2]) | pIC50 (Pseudomonas aeruginosa [4]) | growth inhibition (GI) (Salmonella typhimurium [1]) | growth inhibition (GI) (Salmonella typhimurium [3]) | growth inhibition (GI) (Pseudomonas aeruginosa [5]) | growth inhibition (GI) (Pseudomonas aeruginosa [6]) | inhibition (INH) (Salmonella typhimurium [2]) | growth inhibition (GI) (Pseudomonas aeruginosa [7])
17 | CCCCCCCCNc1ncc(-c2ccc(Br)cc2)[nH]1 | 5.72 | < 3.10 | – | – | – | – | – | –
18 | O=[N+]([O-])c1ccc(-c2cnc(NC3CCCCC3)[nH]2)cc1 | 4.44 | 4.60 | inactive | inactive | – | – | – | –
19 | COc1cccc(CNc2ncc(-c3ccc(-c4ccc(-c5ccccc5)cc4)cc3)[nH]2)c1 | < 3.10 | < 3.10 | – | – | – | – | – | –
20 | CC(C)Nc1ncc(-c2ccccc2)[nH]1 | < 3.10 | 3.58 | – | – | – | – | – | –
21 | O=[N+]([O-])c1cccc(-c2cnc(NC3CCCCC3)[nH]2)c1 | 3.20 | 5.36 | – | – | inactive | inactive | – | –
22 | CCCCCCCCNc1ncc(-c2ccc(F)cc2)[nH]1 | < 3.40 | 5.51 | – | – | – | – | – | –
23 | CCCCCCCCN1c2nccc[n+]2C[C@@]1(O)c1ccc(S(C)(=O)=O)cc1 | 4.22 | 4.00 | – | – | – | – | – | –
24 | O[C@@]1(c2ccc(Cl)cc2)C[n+]2cccnc2N1C1CC1 | 4.08 | 3.75 | – | – | – | – | – | –
25 | CCCCCN1c2nccc[n+]2C[C@@]1(O)c1ccccc1 | 3.56 | 3.25 | – | – | – | – | – | –
26 | CC(C)CN1c2nccc[n+]2C[C@@]1(O)c1ccc(Cl)cc1 | 4.50 | 4.08 | inactive | inactive | – | – | – | –
27 | O[C@@]1(c2ccc(Cl)cc2)C[n+]2cccnc2N1C1CCCCCCC1 | 4.90 | 4.64 | Active | – | Active | – | – | –
28 | Clc1ccc(-c2cnc(NCc3ccccc3)[nH]2)cc1 | 4.51 | 4.58 | inactive | inactive | inactive | inactive | – | –
29 | CCCCCCCCN1c2nccc[n+]2C[C@@]1(O)c1ccc(-c2ccc([N+](=O)[O-])cc2)cc1 | 4.51 | 3.67 | – | – | – | – | – | –
30 | O=[N+]([O-])c1ccc([C@]2(O)C[n+]3cccnc3N2C23CC4CC(CC(C4)C2)C3)cc1 | 5.06 | 4.84 | – | – | – | – | – | –
31 | O[C@@]1(c2ccc(Cl)cc2)C[n+]2cccnc2N1C1CCCCCCCCCCC1 | 5.25 | 5.17 | Active | – | Active | – | – | –
32 | CCCCCN1c2nccc[n+]2C[C@@]1(O)c1ccc(Cl)cc1 | 4.49 | 3.79 | inactive | inactive | Active | – | – | –

Second part, led by results:

Row | pIC50 (Salmonella typhimurium [2]) | pIC50 (Pseudomonas aeruginosa [4]) | Compound | growth inhibition (GI) (Salmonella typhimurium [1]) | growth inhibition (GI) (Salmonella typhimurium [3]) | growth inhibition (GI) (Pseudomonas aeruginosa [5]) | growth inhibition (GI) (Pseudomonas aeruginosa [6]) | inhibition (INH) (Salmonella typhimurium [2]) | growth inhibition (GI) (Pseudomonas aeruginosa [7])
33 | 4.44 | – | O[C@@]1(c2ccc(I)cc2)C[n+]2cccnc2N1Cc1ccccc1 | inactive | inactive | – | – | – | –
34 | 4.73 | – | CCCCCCCCCCN1c2nccc[n+]2C[C@@]1(O)c1ccc(OC)cc1 | Active | – | – | – | – | –
35 | 4.18 | 3.34 | Fc1ccc(-c2cnc(NCc3ccc4c(c3)OCO4)[nH]2)cc1 | inactive | – | – | – | – | –
36 | 5.10 | – | CC(C)CN1c2nccc[n+]2C[C@@]1(O)c1ccc(Cl)c(Cl)c1 | inactive | Active | – | – | – | –
37 | 5.28 | 5.20 | CC(C)CN1c2nccc[n+]2C[C@@]1(O)c1ccc(Br)cc1 | inactive | Active | inactive | inactive | – | –
38 | 4.26 | 4.91 | CCCCCCN1c2nccc[n+]2C[C@@]1(O)c1ccc([N+](=O)[O-])cc1 | Active | – | Active | – | – | –
39 | 5.18 | 4.92 | CCCCCCCCN1c2nccc[n+]2C[C@@]1(O)c1ccc([N+](=O)[O-])cc1 | Active | – | Active | – | – | –
40 | 4.76 | – | O[C@@]1(c2ccc(F)cc2)C[n+]2cccnc2N1Cc1ccc2c(c1)OCO2 | inactive | inactive | – | – | – | –
41 | 5.00 | 4.65 | CCCCCCCCCCN1c2nccc[n+]2C[C@@]1(O)c1ccc([N+](=O)[O-])cc1 | Active | – | Active | – | – | –
42 | 5.36 | 4.87 | Clc1ccc(-c2cnc(NC3CCCC3)[nH]2)cc1 | inactive | inactive | inactive | inactive | – | –
43 | 4.74 | 4.69 | CCCCCCCCCN1c2nccc[n+]2C[C@@]1(O)c1ccc(Cl)cc1 | Active | – | Active | – | – | –
44 | 5.15 | 4.80 | CCCCCCCCN1c2nccc[n+]2C[C@@]1(O)c1ccc(Cl)cc1 | Active | – | Active | – | – | –
45 | < 3.10 | < 3.10 | COc1cccc(CNc2ncc(-c3ccc(Cl)c(Cl)c3)[nH]2)c1 | – | – | – | – | – | –
46 | 4.53 | 4.60 | CCCCN1c2nccc[n+]2C[C@@]1(O)c1ccc(Cl)cc1 | inactive | inactive | inactive | inactive | – | –
47 | 4.29 | 4.08 | CCCCCCCCCCN1c2nccc[n+]2C[C@@]1(O)c1ccc(Cl)cc1 | Active | – | Active | – | – | –
48 | 4.60 | 4.50 | CCCCNc1ncc(-c2ccccc2)[nH]1 | inactive | inactive | – | – | – | –
49 | 5.42 | 4.64 | CC(C)CNc1ncc(-c2ccc([N+](=O)[O-])cc2)[nH]1 | inactive | inactive | inactive | – | – | –
50 | 4.27 | – | O[C@@]1(c2ccc3c(c2)OCO3)C[n+]2cccnc2N1Cc1ccc2c(c1)OCO2 | inactive | – | – | – | – | –
51 | 3.92 | 3.43 | O[C@@]1(c2ccc(Cl)cc2)C[n+]2cccnc2N1C1CCC1 | – | – | – | – | – | –
52 | 3.77 | 4.25 | CNc1ncc(-c2ccc([N+](=O)[O-])cc2)[nH]1 | – | – | inactive | – | – | inactive
53 | 4.83 | 4.82 | CCCCCCCCN1c2nccc[n+]2C[C@@]1(O)c1cccc2ccccc12 | – | – | – | – | – | –
54 | 3.99 | 4.60 | CNc1ncc(-c2ccc(F)cc2)[nH]1 | – | – | inactive | inactive | – | –
